High-throughput results (PubChem)
The list is not random: actives were taken first. Their share in the collection is about 2.5%.
PRMT1 FP inh – PRMT1 (human) inhibition, primary screen; hit rate 1.3% among 370,000; recombinant PRMT1, activity-based probe fluorescence polarization; inhibition, % at 2.79 µM; Q99873;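 active means inhibition above about 21% made by adding two undisclosed values, limit read from the data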
TCR-CD3 inh – blocks the human TCR-CD3 interaction; TAMRA-labeled TCR probe fluorescence, biochemical; inhibition, % at 9.4 µM; hit rate 0.37% among 360,000; in the data active means inhibition above about 19%;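 further: recombinant mutant TCR 2C K166C tagged with TAMRA read by polarization; 0% = receptor in buffer alone and 100% = receptor with positive control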
ABHD4 inh – ABHD4 (mouse) inhibition, primary FP screen; Q8VD66; hit rate 0.54% among 370,000; inhibition, % at 8.92 µM; AID 720543; purified mABHD4, FP-Rh probe fluorescence polarization;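 active means inhibition exceeding the mean over every tested compound plus 3 SD, cut at about 30% in these data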;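 further: 0% = plate median of compound wells and 100% = S159A mutant with DMSO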
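Test system: mABHD4 protein; Read-out basis: % inhibition; Incubation: 45 min + 60 min at 25 °C; Repeats: single replicate; Technique: fluorescence polarization with parallel and perpendicular emission, 525/598 nm; Compound: 8.92 µM, single dose; Benchmarks: full inhibition S159A mutant plus DMSO, zero as sample-well median.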
SIAE inh – blocks human sialic acid acetylesterase | hit rate 0.69% among 370,000 | SIAE FP-Rh probe binding, fluorescence polarization | inhibition, % at 9.66 µM | Q9HAT2 | AID 1053197;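 active means inhibition above a cutoff: mean of compounds within the control limits plus 3 SD of those, cut at about 17% in these data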;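 further: 0% = plate median of compound wells and 100% = probe without SIAE protein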
HTRA1 inh – inhibitors of human serine peptidase HTRA1. inhibition, % at 5.96 µM. recombinant HTRA1, FP-rhodamine activity-based probe, fluorescence polarization. Q92743. hit rate 0.5% among 340,000. AID 504803; in the data active means inhibition above about 36%;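 further: 0% = enzyme with DMSO and 100% = wells lacking enzyme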
Target sequence (Q92743 whole entry, looked up): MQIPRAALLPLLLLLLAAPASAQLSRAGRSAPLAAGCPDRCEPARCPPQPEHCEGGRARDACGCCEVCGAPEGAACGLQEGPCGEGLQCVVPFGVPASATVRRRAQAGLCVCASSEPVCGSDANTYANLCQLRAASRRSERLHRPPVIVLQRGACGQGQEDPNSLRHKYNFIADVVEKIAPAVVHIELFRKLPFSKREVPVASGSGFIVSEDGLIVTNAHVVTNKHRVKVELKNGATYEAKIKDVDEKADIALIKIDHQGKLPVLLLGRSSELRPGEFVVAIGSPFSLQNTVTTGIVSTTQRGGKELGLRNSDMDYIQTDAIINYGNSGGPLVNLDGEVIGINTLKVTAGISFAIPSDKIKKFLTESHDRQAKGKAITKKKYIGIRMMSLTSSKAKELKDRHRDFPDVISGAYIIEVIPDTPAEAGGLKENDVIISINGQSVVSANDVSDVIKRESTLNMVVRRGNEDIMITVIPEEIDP
PRMT1 confirm – confirmation of human PRMT1 inhibitors. shares compounds with PRMT1 FP inh. inhibition, % at 2.79 µM. recombinant His-PRMT1, activity-based probe fluorescence polarization. hit rate 42% among 3,300;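 active means mean inhibition across replicates above the hit cutoff derived for the earlier primary screen, cut at about 22% in these data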
* marks the source's active call; other numbers are inactive results.

For CSCCC(NS(=O)(=O)c1ccc(C)cc1)C(=O)Nc1ccc(C)cn1 (stereo unspecified) the results were PRMT1 FP inh 1, TCR-CD3 inh 1, ABHD4 inh -3, SIAE inh -10 and HTRA1 inh -10.
CC(C)c1ccc(/C=N/n2c(COc3ccccc3)n[nH]c2=S)cc1 was read as PRMT1 FP inh 31*, TCR-CD3 inh -3, ABHD4 inh -16, SIAE inh 4, HTRA1 inh -18 and PRMT1 confirm 21.
For O=C1CC(N2CCC(C(=O)N3CCCCC3)CC2)C(=O)N1 (stereo unspecified) the results were PRMT1 FP inh 62*, TCR-CD3 inh -2, ABHD4 inh -5, SIAE inh 3, HTRA1 inh 1 and PRMT1 confirm 7.
For Cc1ccc(Cl)cc1NC(=O)CSC(N)=O the results were PRMT1 FP inh 41*, TCR-CD3 inh -4, ABHD4 inh 2, SIAE inh 0, HTRA1 inh -3 and PRMT1 confirm 99*.
`S=c1[nH]nc(COc2ccc(Cl)cc2)n1-c1ccc(Cl)cc1` gave PRMT1 FP inh 28*, TCR-CD3 inh -3, ABHD4 inh -4, SIAE inh 4, HTRA1 inh -11 and PRMT1 confirm 17.
For Cc1cccc(C)c1Cn1c(C)c(C(=O)NCc2ccc([N+](=O)[O-])cc2)sc1=O the results were PRMT1 FP inh -4, TCR-CD3 inh 5, ABHD4 inh -16 and SIAE inh -9.
`O=C(NCCc1ccccc1)C1Cc2c(-c3ccccc3Oc3ccccc3)ccnc2O1` (stereo unspecified) gave PRMT1 FP inh 0, TCR-CD3 inh 2, ABHD4 inh -7 and SIAE inh 7.
`Cn1cc(CC(=O)NCCCN2CCCC2=O)c2ccccc21` gave PRMT1 FP inh -3, TCR-CD3 inh 4, ABHD4 inh -4, SIAE inh 4 and HTRA1 inh 1.
`CSc1ccccc1OCc1cc(C(=O)N(C)Cc2ccc(C)o2)no1` gave PRMT1 FP inh 25*, TCR-CD3 inh 1, ABHD4 inh -15, SIAE inh 5, HTRA1 inh -23 and PRMT1 confirm 28*.
`Cc1ccc(-c2cc(-c3ccc(Cl)cc3)c(C#N)c(N)n2)o1` gave PRMT1 FP inh 42*, TCR-CD3 inh -5, ABHD4 inh 5, SIAE inh -2, HTRA1 inh 14 and PRMT1 confirm 63*.
For O=C(CCN1C(=O)/C(=C/c2ccco2)SC1=S)Nc1ccc(C(=O)O)c(O)c1 the results were PRMT1 FP inh 39*, TCR-CD3 inh -2, ABHD4 inh -14, SIAE inh 10, HTRA1 inh -12 and PRMT1 confirm 30*.
Screening O=C1/C(=C/c2ccco2)SC(=S)N1C1CCS(=O)(=O)C1 (stereo unspecified) returned PRMT1 FP inh 36*, TCR-CD3 inh 1, ABHD4 inh 23, SIAE inh 17, HTRA1 inh 14 and PRMT1 confirm 6.
`O=C1C(Cl)=C(N2CCOCC2)C(=O)N1c1ccccc1F` gave PRMT1 FP inh 40*, TCR-CD3 inh 1, ABHD4 inh 8, SIAE inh -3, HTRA1 inh -6 and PRMT1 confirm 13.
For Cc1cc(C)c2nc(N3CCCC(C(=O)NC4CCCC4)C3)sc2c1 (stereo unspecified) the results were PRMT1 FP inh 4, TCR-CD3 inh 0, ABHD4 inh 3, SIAE inh -4 and HTRA1 inh 6.
Screening CCOC(=O)C1CCCN(C2CC(=O)N(c3cccc(C(F)(F)F)c3)C2=O)C1 (stereo unspecified) returned PRMT1 FP inh 26*, TCR-CD3 inh -2, ABHD4 inh 5, SIAE inh 1, HTRA1 inh 0 and PRMT1 confirm 25*.
COC(=O)c1ccc(CNC(=O)COC(=O)c2cc(Cl)ccc2O)cc1 was read as PRMT1 FP inh -1, TCR-CD3 inh 4, ABHD4 inh -1, SIAE inh 0 and HTRA1 inh 4.
Screening O=C(c1cc(Cl)cc(Cl)c1)N1CC[C@H]2[C@H](CCCN2Cc2ccc(F)cc2)C1 returned PRMT1 FP inh -3, ABHD4 inh -3 and SIAE inh 0.
O=c1oc2c(-c3cccc(F)c3)cc(O)cc2s1 was read as PRMT1 FP inh 36*, TCR-CD3 inh 7, ABHD4 inh 14, SIAE inh -5, HTRA1 inh -9 and PRMT1 confirm 10.
For CC(CCN1CCC(C(O)(c2ccccc2)c2ccccc2)CC1)Oc1ccc(OC(F)(F)F)cc1 (stereo unspecified) the results were PRMT1 FP inh 2, ABHD4 inh 17 and SIAE inh -8.
`CCCCCCCCCCOC(=O)Cn1c(COc2ccccc2C)[n+](C)c2ccccc21` gave HTRA1 inh 32.
For O=C(COC(=O)[C@@H]1CCCN1S(=O)(=O)c1ccc(Cl)cc1)NC12CC3CC(CC(C3)C1)C2 the results were PRMT1 FP inh 0, TCR-CD3 inh -1, ABHD4 inh 6, SIAE inh -2 and HTRA1 inh -28.
Screening O=C1CCCN1CCC1CCN(C2CC(=O)N(c3ccc(F)cc3)C2=O)CC1 (stereo unspecified) returned PRMT1 FP inh 48*, TCR-CD3 inh 9, ABHD4 inh 7, SIAE inh 0, HTRA1 inh 0 and PRMT1 confirm 7.
`CCN(CC(=O)Nc1cccc(OC)c1)C(=O)C1CC(=O)N(Cc2ccccc2Cl)C1` (stereo unspecified) gave PRMT1 FP inh -12, TCR-CD3 inh -4, ABHD4 inh -3, SIAE inh 0 and HTRA1 inh 4.
Screening CN1CCN(Cc2c(O)ccc3occ(C(=O)c4ccccc4)c23)CC1 returned PRMT1 FP inh 2, TCR-CD3 inh 6, ABHD4 inh 3, SIAE inh 0 and HTRA1 inh 7.
O=C(c1ccoc1)N1CCN(c2cc(-c3ccco3)nc3cc(-c4ccco4)nn23)CC1 was read as PRMT1 FP inh 34*, ABHD4 inh -9, SIAE inh -9 and PRMT1 confirm -1.
For O=[N+]([O-])c1ccc(C(=S)N2CCN(c3ccc(F)cc3)CC2)cc1 the results were PRMT1 FP inh 3, TCR-CD3 inh 0, ABHD4 inh 4, SIAE inh 4 and HTRA1 inh -10.
`CC(C)Sc1nc(SCC(=O)NCc2ccco2)c2c3c(sc2n1)COC(C)(C)C3` gave PRMT1 FP inh 31*, TCR-CD3 inh 1, ABHD4 inh -22, SIAE inh -14, HTRA1 inh -24 and PRMT1 confirm 10.
Screening COc1ccc(NC(=O)NNC(=O)CCn2nc(C)c([N+](=O)[O-])c2C)cc1OC returned PRMT1 FP inh -1, ABHD4 inh 4 and SIAE inh 3.
COc1ccc(/C(C)=N/NC(=O)c2nnn(-c3nonc3N)c2CN(C)c2ccccc2)cc1 was read as PRMT1 FP inh -4, TCR-CD3 inh 5, ABHD4 inh -6, SIAE inh -3 and HTRA1 inh -12.
